# Experimental data as given in ChEMBL document CHEMBL1128261, “Synthesis and biological activity of thiazolylindolequinones, analogues of the natural product BE 10988” (J Med Chem, 1995).
# Tests used:
# SK-BR-3 = assay: The IC50 value was measured on human breast cancer cell line SK-BR-3.; assay type: functional, cell-based
# Procedure, shortened: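 SKBr3 breast cancer cells were seeded at 10^4 cells/well for exponential growth over 4 days. Graded compound concentrations were added 2 h after plating (4 wells per concentration), with continuous exposure for 4 days and MTT growth readout. Each experiment was done at least twice, and IC50 was derived from the cumulative data.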
# V79 [1] = assay: The IC50 value was measured on V79 cells in the presence of air using MTT assay.; assay type: functional, cell-based; conditions: Cricetulus griseus
# Procedure, shortened: (§1)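 V79 Chinese hamster cells were exposed to drug under aerobic (air) or hypoxic (N2) conditions. After the drug was removed, cells proliferated for 3 days before MTT assay. IC50 is the concentration killing 50% of cells under the initial treatment condition.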
# V79 [2] = assay: The IC50 value was measured on V79 cells in the presence of nitrogen using MTT assay.; assay type: functional, cell-based; conditions: Cricetulus griseus; procedure, shortened: as §1
# [3] = Ratio of IC50 against V79 cells in the presence of air to that of nitrogen.; assay type: functional
Compound,IC50 (SK-BR-3) [µM],IC50 (V79 [1]) [µM],IC50 (V79 [2]) [µM],Ratio [3]
Cn1cc(-c2nc(C(N)=O)cs2)c2c1C(=O)C=C(N)C2=O,8.7,6.2,5.1,1.2
CCOC(=O)c1csc(-c2cn(C)c3c2C(=O)C(OC)=CC3=O)n1,27.8,423,345,1.2
CCOC(=O)c1nc(-c2cn(C)c3c2C(=O)C(OC)=CC3=O)cs1,16.9,38.7,60.9,0.64
O=C1c2c(O)ccc(O)c2C(=O)c2c(NCCNCCO)ccc(NCCNCCO)c21 [MITOXANTRONE],0.016,,,

# More lines, main results first:
IC50 (SK-BR-3) [µM],Compound,IC50 (V79 [1]) [µM],IC50 (V79 [2]) [µM],Ratio [3]
1.4,COC1=CC(=O)c2c(c(-c3nc(C)cs3)cn2C)C1=O,72.9,47.7,1.5
4.1,Cn1cc(-c2csc(C(N)=O)n2)c2c1C(=O)C=C(N)C2=O,5.5,4.1,1.3
0.73,Cc1csc(-c2cn(C)c3c2C(=O)C(=N)C=C3O)n1,10.3,6,1.7
4.8,CCOC(=O)c1coc(-c2cn(C)c3c2C(=O)C(OC)=CC3=O)n1,51.7,46,1.1
